In ChEMBL document CHEMBL2169880, “Synthesis of C-Pseudonucleosides Bearing Thiazolidin-4-one as a Novel Potential Immunostimulating Agent” (2011):
Activity calls are given as the source filed them. The rule behind the calls is not given here.

Columns and labels:
[1] = Immunostimulating activity in BALb/c mouse splenocytes assessed as increase in concanavalin A-induced cell proliferation at 50 uM after 72 hrs by MTT assay; assay type: functional, Splenocyte
Outline: (§1)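 Mouse splenocytes co-treated with concanavalin A and compound at 5, 10, 25, 50 or 100 μM. Incubated 72 h at 37 °C under 5% CO₂, then proliferation read by MTT. Result expressed as % increase relative to Con A alone. Means ± SEM of at least three independent experiments.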

[2] = Immunostimulating activity in BALb/c mouse splenocytes assessed as increase in concanavalin A-induced cell proliferation at 100 uM after 72 hrs by MTT assay; assay type: functional, Splenocyte; outline: as §1
[3] = (§2) Immunostimulating activity in BALb/c mouse splenocytes assessed as increase in concanavalin A-induced cell proliferation at 5 uM after 72 hrs by MTT assay; assay type: functional, Splenocyte; outline: as §1
[4] = Immunostimulating activity in BALb/c mouse splenocytes assessed as increase in concanavalin A-induced cell proliferation at 10 uM after 72 hrs by MTT assay; assay type: functional, Splenocyte; outline: as §1
[5] = Immunostimulating activity in BALb/c mouse splenocytes assessed as increase in concanavalin A-induced cell proliferation at 25 uM after 72 hrs by MTT assay; assay type: functional, Splenocyte; outline: as §1
Splenocyte [6] = assay: Immunostimulating activity in concanavalin A-stimulated BALb/c mouse splenocytes assessed as increase in IL2 secretion at 10 uM after 72 hrs by ELISA; assay type: functional
Outline: (§3)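 IL-4, IL-2 and IFN-γ measured by mouse ELISA in supernatants of total splenocyte cultures. Cultures contained concanavalin A (printed as 20 μM) plus compound at 5, 10 or 50 μM. Compared with Con A alone. Means ± SEM of at least three independent experiments.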

B [7] = assay: Immunostimulating activity in BALb/c mouse CD19+ B cells at 10 uM after 72 hrs by MTT assay; assay type: functional, cell-based
Splenocyte [8] = assay: Immunostimulating activity in concanavalin A-stimulated BALb/c mouse splenocytes assessed as increase in IL4 secretion at 10 uM after 72 hrs by ELISA; assay type: functional; outline: as §3
Splenocyte [9] = assay: Immunostimulating activity in concanavalin A-stimulated BALb/c mouse splenocytes assessed as increase in IFNgamma secretion at 10 uM after 72 hrs by ELISA; assay type: functional; outline: as §3
T-cell [10] = assay: Immunostimulating activity in BALb/c mouse CD4+ T cells at 10 uM after 72 hrs by […]; assay type: functional, cell-based
Outline: (§4)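 CD3+, CD4+ and CD8+ T cells and CD19+ B cells from splenocyte cultures quantified by flow cytometry. Compound at 5, 10 or 50 μM, compared with Con A-treated cells. Means ± SEM of at least three independent experiments.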

Splenocyte [11] = assay: Immunostimulating activity in BALb/c mouse splenocytes assessed as cell proliferation at 5 to 100 uM after 72 hrs by MTT assay; assay type: functional, cell-based
Outline: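 Mouse splenocytes exposed to compound without concanavalin A. Proliferation measured by MTT after 72 h at 37 °C, 5% CO₂.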

T-cell [12] = assay: Immunostimulating activity in BALb/c mouse CD3+ T cells at 10 uM after 72 hrs by MTT assay; assay type: functional, cell-based
T-cell [13] = assay: Immunostimulating activity in BALb/c mouse CD8+ T cells at 10 uM after 72 hrs by MTT assay; assay type: functional, cell-based
T-cell [14] = assay: Immunostimulating activity in BALb/c mouse CD3+ T cells at 50 uM after 72 hrs by […]; assay type: functional, cell-based; outline: as §4
T-cell [15] = assay: Immunostimulating activity in BALb/c mouse CD8+ T cells at 50 uM after 72 hrs by […]; assay type: functional, cell-based; outline: as §4
Splenocyte [16] = assay: Immunostimulating activity in concanavalin A-stimulated BALb/c mouse splenocytes assessed as increase in IL2 secretion at 50 uM after 72 hrs by ELISA; assay type: functional; outline: as §3
B [17] = assay: Immunostimulating activity in BALb/c mouse CD19+ B cells at 50 uM after 72 hrs by MTT assay; assay type: functional, cell-based
T-cell [18] = assay: Immunostimulating activity in BALb/c mouse CD4+ T cells at 50 uM after 72 hrs by MTT assay; assay type: functional, cell-based
Splenocyte [19] = assay: Immunostimulating activity in concanavalin A-stimulated BALb/c mouse splenocytes assessed as increase in IFNgamma secretion at 50 uM after 72 hrs by ELISA; assay type: functional; outline: as §3
Splenocyte [20] = assay: Immunostimulating activity in concanavalin A-stimulated BALb/c mouse splenocytes assessed as increase in IL4 secretion at 50 uM after 72 hrs by ELISA; assay type: functional; outline: as §3
Splenocyte [21] = assay: Immunostimulating activity in concanavalin A-stimulated BALb/c mouse splenocytes assessed as increase in IFNgamma secretion at 5 uM after 72 hrs by ELISA; assay type: functional, cell-based; outline: as §3
Splenocyte [22] = assay: Immunostimulating activity in concanavalin A-stimulated BALb/c mouse splenocytes assessed as increase in IL2 secretion at 5 uM after 72 hrs by ELISA; assay type: functional; outline: as §3
Splenocyte [23] = assay: Immunostimulating activity in concanavalin A-stimulated BALb/c mouse splenocytes assessed as increase in IL4 secretion at 5 uM after 72 hrs by ELISA; assay type: functional; outline: as §3
B [24] = assay: Immunostimulating activity in BALb/c mouse CD19+ B cells at 5 uM after 72 hrs […]; assay type: functional, cell-based; outline: as §4
T-cell [25] = assay: Immunostimulating activity in BALb/c mouse CD8+ T cells at 5 uM after 72 hrs […]; assay type: functional, cell-based; outline: as §4
T-cell [26] = assay: Immunostimulating activity in BALb/c mouse CD4+ T cells at 5 uM after 72 hrs by MTT assay; assay type: functional, cell-based
[27] = Immunostimulating activity in BALb/c mouse splenocytes assessed as increase in LPS-induced cell proliferation at 5 uM after 72 hrs by MTT assay; assay type: functional, Splenocyte
Outline: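 Splenocyte proliferation induced by LPS, with compound added at 5 μM. Reported as % increase over LPS-treated cells. Means ± SEM of at least three independent experiments.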

T-cell [28] = assay: Immunostimulating activity in BALb/c mouse CD3+ T cells at 5 uM after 72 hrs by […]; assay type: functional, cell-based; outline: as §4
Splenocyte [29] = assay: as §2; assay type: functional; outline: as §1

CCCCN1C(=O)CS[C@H]1[C@H]1O[C@H](CO)[C@@H](O)[C@@H]1O
Activity [1]: <50%
Activity [2]: <50%
Activity [3]: <50%
Activity [4]: <50%
Activity [5]: <50%

CCCCN1C(=O)CS[C@@H]1[C@H]1O[C@H](CO)[C@@H](O)[C@@H]1O
Activity [1]: <50%
Activity [2]: <50%
Activity [3]: <50%
Activity [4]: <50%
Activity [5]: <50%

CN1C(=O)CS[C@H]1[C@H]1O[C@H](CO)[C@@H](O)[C@@H]1O
Activity [1]: 35%
Activity (Splenocyte [6]): 78%
Activity [2]: 245%
Activity (B [7]): inactive
Activity (Splenocyte [8]): 43%
Activity [3]: 28%
Activity (Splenocyte [9]): 21%
Activity [4]: 290%
Activity (T-cell [10]): Active
Activity (Splenocyte [11]): inactive
Activity [5]: 138%
Activity (T-cell [12]): Active
Activity (T-cell [13]): inactive

CCCCCCCCN1C(=O)CS[C@@H]1[C@H]1O[C@H](CO)[C@@H](O)[C@@H]1O
Activity [1]: <50%
Activity [2]: <50%
Activity [3]: <50%
Activity [4]: <50%
Activity [5]: <50%

CN1C(=O)CS[C@@H]1[C@H]1O[C@H](CO)[C@@H](O)[C@@H]1O
Activity [1]: 327%
Activity (T-cell [14]): Active
Activity [2]: 230%
Activity (T-cell [15]): inactive
Activity (Splenocyte [16]): 37%
Activity (B [17]): inactive
Activity (T-cell [18]): Active
Activity [3]: 111%
Activity [4]: 98%
Activity (Splenocyte [19]): 30%
Activity (Splenocyte [11]): inactive
Activity [5]: 91%
Activity (Splenocyte [20]): 42%

O=C1CS[C@H]([C@H]2O[C@H](CO)[C@@H](O)[C@@H]2O)N1c1ccccc1
Activity [1]: 171%
Activity (Splenocyte [21]): inactive
Activity (Splenocyte [22]): 138%
Activity (Splenocyte [23]): 41%
Activity (B [24]): Active
Activity [3]: 166%
Activity [4]: <50%
Activity (Splenocyte [11]): inactive
Activity (T-cell [25]): inactive
Activity (T-cell [26]): Active
Activity [5]: <50%
Activity [27]: 238%
Activity (T-cell [28]): Active

O=C1CS[C@@H]([C@H]2O[C@H](CO)[C@@H](O)[C@@H]2O)N1c1ccccc1
Activity [1]: <50%
Activity (Splenocyte [21]): inactive
Activity (Splenocyte [22]): 99%
Activity (Splenocyte [23]): 39%
Activity [2]: <50%
Activity (B [24]): Active
Activity (Splenocyte [29]): Active
Activity [4]: <50%
Activity (Splenocyte [11]): inactive
Activity (T-cell [25]): inactive
Activity (T-cell [26]): Active
Activity [5]: <50%
Activity [27]: 117%
Activity (T-cell [28]): Active

CCCCCCCCN1C(=O)CS[C@H]1[C@H]1O[C@H](CO)[C@@H](O)[C@@H]1O
Activity [1]: <50%
Activity [2]: <50%
Activity [3]: <50%
Activity [4]: <50%
Activity [5]: <50%

CCCCCCCCCCCCCCCCCCN1C(=O)CS[C@H]1[C@H]1O[C@H](CO)[C@@H](O)[C@@H]1O
Activity [1]: <50%
Activity [2]: <50%
Activity [3]: <50%
Activity [4]: <50%
Activity [5]: <50%

CCCCCCCCCCCCCCCCCCN1C(=O)CS[C@@H]1[C@H]1O[C@H](CO)[C@@H](O)[C@@H]1O
Activity [1]: <50%
Activity [2]: <50%
Activity [3]: <50%
Activity [4]: <50%
Activity [5]: <50%
